In ChEMBL document CHEMBL4190207, “Lignans from the Roots of Taxus wallichiana and Their α-Glucosidase Inhibitory Activities” (J Nat Prod, 2017):

Assay: Inhibition of Saccharomyces cerevisiae alpha-glucosidase using p-nitrophenyl-alpha-D-glucopyranoside as substrate after 30 mins
How it was run: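 Reaction started by adding 3 mM p-nitrophenyl-α-D-glucopyranoside and 0.2 U/mL α-glucosidase (both stock concentrations) in 0.01 M phosphate buffer, pH 7.0, to the sample solution. Incubated at 37 °C for 30 min, then stopped with 0.1 M Na2CO3. Activity read as absorbance at 401 nm. IC50 is the concentration giving 50% inhibition of enzyme activity. Acarbose was the positive control.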

Question: For COc1cc([C@H]2OC[C@@H]([C@@H](OC)c3ccc(O)c(OC)c3)[C@H]2CO)ccc1O (relative stereo), which IC50 is on record?
Answer: The IC50 was 42.9 µM.

Question: Which IC50 does the source give for COc1cc([C@H]2c3cc(O)c(OC)cc3C[C@H]3C(=O)OC[C@H]23)ccc1O [ALPHA-CONIDENDRIN] here?
Answer: Its IC50 is 194 µM.

Question: Which IC50 does the source give for COc1cc(C[C@H]2[C@@H](OC)OC[C@@H]2[C@H](OC)c2ccc(O)c(OC)c2)ccc1O here?
Answer: The IC50 was 133 µM.

Question: Which IC50 does the source give for COc1cc2c(cc1O)C1c3cc(O)c(O)cc3C(=O)C(C2)C1CO (stereo unspecified) here?
Answer: Its IC50 is 135 µM.

Question: For COc1cc([C@@H](OC)[C@@H]2CO[C@H](c3ccc(O)c(OC)c3)[C@@H]2CO)ccc1O (relative stereo), which IC50 is on record?
Answer: The IC50 was 170 µM.

Question: For COc1cc2c(cc1O)C1c3cc(OC)c(O)cc3C(=O)C(C2)C1CO (stereo unspecified), which IC50 is on record?
Answer: The IC50 was 52.2 µM.

Question: With COc1cc(C[C@H]2COC(=O)[C@@H]2Cc2ccc(O)c(OC)c2)ccc1O [MATAIRESINOL] as the compound, how does the IC50 read?
Answer: Its IC50 is 175 µM.

Question: For COc1cc([C@H]2c3cc(O)c(OC)cc3C[C@H]3[C@H](OC)OC[C@H]23)ccc1O, which IC50 is on record?
Answer: The IC50 was 35.3 µM.

Question: Which IC50 does the source give for COc1cc(C[C@H]2C(=O)OC[C@@H]2C(=O)c2ccc(O)c(OC)c2)ccc1O here?
Answer: The IC50 was 79.1 µM.

Question: With COc1cc([C@H]2c3cc(O)c(OC)cc3C[C@H]3[C@@H](OC)OC[C@H]23)ccc1O as the compound, how does the IC50 read?
Answer: The IC50 was 38.8 µM.

Question: For C[C@H]1O[C@H](O[C@H]2[C@H](O)[C@@H](O)[C@@H](O[C@H]3[C@H](O)[C@@H](O)C(O)O[C@@H]3CO)O[C@@H]2CO)[C@H](O)[C@@H](O)[C@@H]1N[C@H]1C=C(CO)[C@@H](O)[C@H](O)[C@H]1O (stereo partly specified) [ACARBOSE], which IC50 is on record?
Answer: Its IC50 is 215 µM.
